Sampled rows, rich in hits. Any-hit rate of the full collection: about 1.4%.
A3A deaminase = APOBEC3A ssDNA deaminase inhibitors, primary screen, selectivity assay for APOBEC3G inhibitor project, biochemical, FAM/TAMRA oligo cleavage fluorescence; recombinant A3A, FAM/TAMRA ssDNA deamination fluorescence; inhibition, % at 20 µM; 330,000 compounds, 0.41% hits; AID 493011, 2011;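 active = at least 40% inhibition at 20 µM here, with at most 30% in a related deaminase screen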;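 note: plate controls were A3A with DMSO for no effect and wells lacking A3A enzyme for full effect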
Target sequence (P31941 whole entry, looked up): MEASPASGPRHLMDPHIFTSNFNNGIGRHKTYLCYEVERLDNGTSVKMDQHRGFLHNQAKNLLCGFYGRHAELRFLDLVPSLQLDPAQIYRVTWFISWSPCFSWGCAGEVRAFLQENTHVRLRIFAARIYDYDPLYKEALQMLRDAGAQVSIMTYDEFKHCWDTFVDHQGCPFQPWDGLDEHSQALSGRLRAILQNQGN
PfGluPho inh = PfG6PD enzyme inhibitors, primary screen, biochemical, fluorescence intensity, uHTS. inhibition, % at 20 µM. PfGluPho enzyme, NADPH resazurin-diaphorase fluorescence. AID 504690, 2011. 350,000 compounds, 0.78% hits;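 active = inhibition reaching at least a set limit at 20 µM in the primary screen, cut at about 59% in these data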;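 note: 0% = DMSO wells with substrate and 100% = DMSO wells lacking glucose-6-phosphate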
iPSC survival up = enhancers of single-cell hiPSC survival, primary screen, ATPlite luminescence. 100% = ROCK inhibitor wells, 0% = DMSO. survival enhancement, % at 20 µM. 360,000 compounds, 0.044% hits. AID 602274, 2012; in the data active = survival enhancement above about 18%;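 note: cells exposed to compounds for 16 hours before the ATP read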
A3G deaminase = APOBEC3G DNA deaminase inhibitors, primary screen, biochemical, fluorescence, single-stranded DNA substrate, uHTS | 330,000 compounds, 0.28% hits | recombinant A3G, ssDNA deamination FAM/TAMRA fluorescence | inhibition, % at 20 µM | DNA dC->dU-editing enzyme APOBEC-3G (Homo sapiens), Q9HC16;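 active = inhibition of at least 40% at 20 µM, with no more than 30% in the related APOBEC3A deaminase screen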;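 note: plate controls were DMSO wells with A3G for no effect and wells lacking A3G enzyme for full effect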
Target sequence (Q9HC16 whole entry, looked up): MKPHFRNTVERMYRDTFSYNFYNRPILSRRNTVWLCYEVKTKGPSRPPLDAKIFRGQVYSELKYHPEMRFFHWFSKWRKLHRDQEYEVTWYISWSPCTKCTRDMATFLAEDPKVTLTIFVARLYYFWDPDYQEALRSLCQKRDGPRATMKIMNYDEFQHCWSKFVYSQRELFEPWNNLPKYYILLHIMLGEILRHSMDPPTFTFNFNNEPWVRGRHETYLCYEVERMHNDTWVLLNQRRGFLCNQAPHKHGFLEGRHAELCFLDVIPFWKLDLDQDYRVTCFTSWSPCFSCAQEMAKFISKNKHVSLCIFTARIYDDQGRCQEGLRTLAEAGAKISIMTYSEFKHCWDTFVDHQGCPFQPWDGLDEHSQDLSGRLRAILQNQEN
HKDC1 inh = HKDC1 hexokinase inhibitors, primary screen, biochemical, fluorescence, uHTS; AID 493160, 2011; recombinant HKDC1, G6PDH/diaphorase resazurin coupled fluorescence; Q2TB90; inhibition, % at 20 µM; 340,000 compounds, 0.16% hits;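 active = inhibition above about 35% when tested at 20 µM, limit read from the data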;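 note: plate controls were DMSO wells with enzyme for no effect and DMSO wells lacking enzyme for full effect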
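Test system: recombinant HKDC1 (HK5) hexokinase enzyme, produced in-house; Amount: enzyme 5 µg/mL final; Buffer or medium: Tris pH 8.0 buffer with MgCl2, Tween-20, BSA, BME; Reagent: glucose and ATP substrates; Doses: 20 µM test compound, 1% DMSO; Incubation: 90 min reaction incubation at room temperature, dark; Detection: resorufin fluorescence at 613 nm.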
A3A conf = APOBEC3A deaminase inhibitors, retest, confirmation, selectivity assay for APOBEC3G inhibitor project, biochemical, single concentration, fluorescence readout; shares compounds with A3A deaminase; recombinant A3A, ssDNA deaminase UDG fluorescence assay; inhibition, % at 20 µM; 1,400 compounds, 63% hits;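 active = inhibition reaching a set limit, 80% of the first screen's cutoff, at 20 µM in any replicate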;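 note: plate controls were DMSO wells with A3A for no effect and wells lacking A3A enzyme for full effect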
UDG ctr A3A = E. coli UDG inhibitors, confirmation, counter-screen for APOBEC3A inhibitor project, biochemical, single concentration, fluorescence, FAM/TAMRA oligo. shares compounds with A3A deaminase. UDG counterscreen, FAM/TAMRA uracil oligo fluorescence. inhibition, % at 20 µM. 1,000 tested, under 10 active. AID 504714, 2011; call rule not given here
* = called active by the depositor.

What do the screens show for `O=C1CSC(=S)N1`?
A3A deaminase: -2; PfGluPho inh: -7; iPSC survival up: -2; A3G deaminase: -5; HKDC1 inh: 1

Results for Cn1ccc(C(=O)N/N=C/c2ccncc2)n1 ?
A3A deaminase: -3; PfGluPho inh: 3; iPSC survival up: 0; A3G deaminase: -5; HKDC1 inh: -1

Results for C=CCn1c(SCc2nc3sc(C(=O)O)c(C)c3c(=O)[nH]2)nnc1-c1ccc(C(C)(C)C)cc1 ?
A3A deaminase: 40*; PfGluPho inh: -13; iPSC survival up: 0; A3G deaminase: -1; HKDC1 inh: 7; A3A conf: 30; UDG ctr A3A: -1

How did O=C(CN1CCN(C2CCCCC2)CC1)c1c[nH]c2ccccc12 do in these assays?
A3A deaminase: 51*; PfGluPho inh: -13; iPSC survival up: 6; A3G deaminase: 27; HKDC1 inh: -2; A3A conf: 20

Results for COCCN(CCOC)Cc1c(O)ccc2c1O/C(=C\c1ccco1)C2=O ?
A3A deaminase: 56*; PfGluPho inh: 25; iPSC survival up: 1; A3G deaminase: 14; HKDC1 inh: -2; A3A conf: 27*; UDG ctr A3A: 2

Results for O=C(Nc1nc2ccccc2[nH]1)NC1CCCCC1 ?
A3A deaminase: 2; PfGluPho inh: 16; iPSC survival up: 0; A3G deaminase: 5; HKDC1 inh: -3

What do the screens show for `CC(=O)Oc1ccc(C23CC4CC(CC(C4)C2)C3)cc1C(=O)O`?
A3A deaminase: 3; A3G deaminase: 1

How did CCc1ccc(OCC(=O)Nc2ncn[nH]2)cc1 do in these assays?
A3A deaminase: 3; PfGluPho inh: 4; iPSC survival up: -2; A3G deaminase: -4; HKDC1 inh: -5

How did O=C(Cc1noc2ccccc12)Nc1ccc2ccccc2c1 do in these assays?
A3A deaminase: 47*; PfGluPho inh: 3; iPSC survival up: -2; A3G deaminase: -4; HKDC1 inh: -2; A3A conf: -33; UDG ctr A3A: 8

What do the screens show for `O=C(CCc1ccc(S(=O)(=O)N2CCOCC2)cc1)N/N=C/c1ccc(F)cc1F`?
A3A deaminase: 3; PfGluPho inh: 0; iPSC survival up: 2; A3G deaminase: -5; HKDC1 inh: 2

How did COc1ccccc1NCCC(=O)OCC(=O)NCc1ccco1 do in these assays?
A3A deaminase: 44*; PfGluPho inh: -1; iPSC survival up: 0; A3G deaminase: 25; HKDC1 inh: 5; A3A conf: 24*; UDG ctr A3A: 1

Results for O=C(CSc1nnc(-c2ccncc2)o1)Nc1cc(F)ccc1F ?
A3A deaminase: -4; PfGluPho inh: -7; iPSC survival up: 4; A3G deaminase: -9; HKDC1 inh: -1

What do the screens show for `CCc1noc(C)c1C(=O)N1CCN(S(=O)(=O)c2ccc(C(C)=O)cc2)CC1`?
A3A deaminase: 40*; PfGluPho inh: 1; iPSC survival up: 1; A3G deaminase: 1; HKDC1 inh: -5; A3A conf: -2

Results for COc1ccc(N(CC(=O)NCC(C)C)S(=O)(=O)c2ccccc2)cc1 ?
A3A deaminase: 41*; PfGluPho inh: 12; iPSC survival up: -1; A3G deaminase: 9; HKDC1 inh: -15; A3A conf: 10

What do the screens show for `CCC(C)NC(=O)CSc1ccc(S(=O)(=O)N(C)C2CCCCC2)cn1` (stereo not drawn)?
A3A deaminase: 42*; PfGluPho inh: 4; iPSC survival up: 0; A3G deaminase: -9; HKDC1 inh: 1; A3A conf: -4; UDG ctr A3A: 2

What do the screens show for `C[C@@H]1CN([C@@H](C)CO)S(=O)(=O)c2ccc(Br)cc2O[C@@H]1CN(C)S(=O)(=O)c1cn(C)cn1`?
PfGluPho inh: 11; iPSC survival up: -1

Results for CC12CCC(=O)N1C(C(=O)N1CCN(c3ccc(C(F)(F)F)cc3[N+](=O)[O-])CC1)CS2 (stereo not drawn) ?
A3A deaminase: -1; PfGluPho inh: 2; iPSC survival up: 1; A3G deaminase: -1; HKDC1 inh: -6

How did COc1ccccc1OC(C)C(=O)N1CCC(Cc2ccccc2)CC1 (stereo not drawn) do in these assays?
A3A deaminase: 55*; PfGluPho inh: 1; iPSC survival up: 0; A3G deaminase: 5; HKDC1 inh: -6; A3A conf: 47*; UDG ctr A3A: -2

What do the screens show for `Cc1cc(Br)ccc1SCC(=O)OCC(=O)NCc1ccco1`?
A3A deaminase: 59*; PfGluPho inh: 20; iPSC survival up: 0; A3G deaminase: 22; HKDC1 inh: 5; A3A conf: 43*

Results for COC(=O)c1ccc2c(c1)C(C)(C)C(/C=C/c1ccc(OC)c(OC)c1OC)=[N+]2C ?
A3A deaminase: 95*; PfGluPho inh: 26; iPSC survival up: -7; A3G deaminase: 24; HKDC1 inh: 19; A3A conf: 83*; UDG ctr A3A: 2

How did COc1ccc(/C=C/C(=O)N(CCC(N)=O)c2ccccc2)cc1S(=O)(=O)N1CCOCC1 do in these assays?
A3A deaminase: 41*; PfGluPho inh: 15; iPSC survival up: 0; A3G deaminase: -3; HKDC1 inh: -6; A3A conf: 27*; UDG ctr A3A: -36

What do the screens show for `CC(C)(C)c1ccc(NC(=O)C2=CN3CCS(=O)(=O)N=C3C=C2)cc1`?
A3A deaminase: 51*; PfGluPho inh: 6; iPSC survival up: 0; A3G deaminase: 9; HKDC1 inh: 0; A3A conf: 71*; UDG ctr A3A: -4

What do the screens show for `CCCc1n(CC(O)COCc2ccccc2)c2ccccc2[n+]1C` (stereo not drawn)?
A3A deaminase: 58*; PfGluPho inh: -2; iPSC survival up: 0; A3G deaminase: 8; HKDC1 inh: -7; A3A conf: 69*; UDG ctr A3A: -2

How did O=C(CCCOc1ccc(Cl)cc1Cl)N/N=C/c1ccccc1O do in these assays?
A3A deaminase: 4; PfGluPho inh: 34; iPSC survival up: 0; A3G deaminase: 2; HKDC1 inh: -9

Results for CNC(=O)c1cc2c(ccc3ccccc32)o1 ?
A3A deaminase: 0; PfGluPho inh: -3; iPSC survival up: -1; A3G deaminase: 1; HKDC1 inh: 0

Source: PubChem
